system: Staphylococcus aureus; experiment: Bactericidal activity against methicillin-resistant Staphylococcus aureus ATCC 43300 assessed as reduction in microbial growth measured after 18 hrs by CLSI based broth microdilution method; assay type: functional; details: not given

| SMILES | MBC [µg/mL] |
| --- | --- |
| O=C(O)c1cc(Nc2nc(-c3sc(NC(=O)c4ccccc4)nc3C(F)(F)F)cs2)cc(C(F)(F)F)c1 | > 64 |

system: not listed separately; experiment: Cytotoxicity against african green monkey Vero E6 cells assessed as reduction in cell viability by MTT assay; assay type: toxicity, cell-based; details: chlorocebus sabaeus, Vero E6 cells (Vero C1008)
In short: (§1)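 MTT viability on HeLa or VeroE6 cells, run in parallel with the antiviral assays. CC50 from variable-slope sigmoidal dose–response regression.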

| SMILES | CC50 [µM] |
| --- | --- |
| O=C(O)c1cc(Nc2nc(-c3sc(NC(=O)c4ccccc4)nc3C(F)(F)F)cs2)cc(C(F)(F)F)c1 | > 50 |

system: Streptococcus pyogenes; experiment: Antibacterial activity against Streptococcus pyogenes ATCC 12344 assessed as reduction in microbial growth measured after 18 hrs by CLSI based broth microdilution method; assay type: functional; details: not given
In short: (§2)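 MIC by CLSI broth microdilution in Mueller–Hinton medium, triplicate. Inoculum 5 × 10^4 CFU per well. Compounds taken up in DMSO (50 mg mL−1 stock) and diluted in medium. Read after 18 h at 35 ± 2 °C.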

| SMILES | MIC [µg/mL] |
| --- | --- |
| O=C(O)c1cc(Nc2nc(-c3sc(NC(=O)c4ccccc4)nc3C(F)(F)F)cs2)cc(C(F)(F)F)c1 | 2 |

system: rhinovirus A16; details: hela

| SMILES | IC50 |
| --- | --- |
| O=C(O)c1cc(Nc2nc(-c3sc(NC(=O)c4ccccc4)nc3C(F)(F)F)cs2)cc(C(F)(F)F)c1 | Not Active |

system: Acinetobacter baumannii; experiment: Synergistic antibacterial activity against Acinetobacter baumannii ATCC 17978 incubated for 18 to 24 hrs in presence of colistin by broth microdilution method; assay type: functional; details: time 18-24 hrs

| SMILES | MAC [µg/mL] |
| --- | --- |
| O=C(O)c1cc(Nc2nc(-c3sc(NC(=O)c4ccccc4)nc3C(F)(F)F)cs2)cc(C(F)(F)F)c1 | >64 |

system: Staphylococcus epidermidis; experiment: Antibacterial activity against linezolid-resistant Staphylococcus epidermidis SI-1266 assessed as reduction in microbial growth measured after 18 hrs by CLSI based broth microdilution method; assay type: functional; details: not given
In short: (§3)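 Gram-positive clinical isolates; compounds dissolved in DMSO (50 mg mL−1 stock) and diluted in medium; MIC by CLSI broth microdilution in Mueller–Hinton medium, inoculum 5 × 10^4 CFU per well, read after 18 h at 35 ± 2 °C; triplicate.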

| SMILES | MIC [µg/mL] |
| --- | --- |
| O=C(O)c1cc(Nc2nc(-c3sc(NC(=O)c4ccccc4)nc3C(F)(F)F)cs2)cc(C(F)(F)F)c1 | 32 |

system: Klebsiella pneumoniae; experiment: Synergistic antibacterial activity against Klebsiella pneumoniae ATCC 13833 incubated for 18 to 24 hrs in presence of colistin by broth microdilution method; assay type: functional; details: time 18-24 hrs

| SMILES | MAC [µg/mL] |
| --- | --- |
| O=C(O)c1cc(Nc2nc(-c3sc(NC(=O)c4ccccc4)nc3C(F)(F)F)cs2)cc(C(F)(F)F)c1 | >64 |

system: Enterococcus faecium; experiment: Antibacterial activity against Vancomycin resistant Enterococcus faecium SI-1831 assessed as reduction in microbial growth measured after 18 hrs by CLSI based broth microdilution method; assay type: functional; details: not given; in short: as §3

| SMILES | MIC [µg/mL] |
| --- | --- |
| O=C(O)c1cc(Nc2nc(-c3sc(NC(=O)c4ccccc4)nc3C(F)(F)F)cs2)cc(C(F)(F)F)c1 | > 64 |

system: Streptococcus pyogenes; experiment: Bactericidal activity against Streptococcus pyogenes ATCC 12344 assessed as reduction in microbial growth measured after 18 hrs by CLSI based broth microdilution method; assay type: functional; details: not given
In short: (§4)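 MBC by CLSI broth microdilution in Mueller–Hinton medium, triplicate. Inoculum 5 × 10^4 CFU per well. Read after 18 h at 35 ± 2 °C.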

| SMILES | MBC [µg/mL] |
| --- | --- |
| O=C(O)c1cc(Nc2nc(-c3sc(NC(=O)c4ccccc4)nc3C(F)(F)F)cs2)cc(C(F)(F)F)c1 | > 32 |

system: not listed separately; experiment: Cytotoxicity against human HeLa cells assessed as reduction in cell viability by MTT assay; assay type: toxicity, cell-based; details: not given; in short: as §1

| SMILES | CC50 [µM] |
| --- | --- |
| O=C(O)c1cc(Nc2nc(-c3sc(NC(=O)c4ccccc4)nc3C(F)(F)F)cs2)cc(C(F)(F)F)c1 | > 50 |

system: Escherichia coli; experiment: Synergistic antibacterial activity against Escherichia coli CCUGT incubated for 18 to 24 hrs in presence of colistin by broth microdilution method; assay type: functional; details: time 18-24 hrs

| SMILES | MAC [µg/mL] |
| --- | --- |
| O=C(O)c1cc(Nc2nc(-c3sc(NC(=O)c4ccccc4)nc3C(F)(F)F)cs2)cc(C(F)(F)F)c1 | >64 |

system: Staphylococcus aureus; experiment: Antibacterial activity against methicillin-resistant Staphylococcus aureus ATCC 43300 assessed as reduction in microbial growth measured after 18 hrs by CLSI based broth microdilution method; assay type: functional; details: not given; in short: as §3

| SMILES | MIC [µg/mL] |
| --- | --- |
| O=C(O)c1cc(Nc2nc(-c3sc(NC(=O)c4ccccc4)nc3C(F)(F)F)cs2)cc(C(F)(F)F)c1 | > 64 |

system: enterovirus D68; details: hela

| SMILES | IC50 |
| --- | --- |
| O=C(O)c1cc(Nc2nc(-c3sc(NC(=O)c4ccccc4)nc3C(F)(F)F)cs2)cc(C(F)(F)F)c1 | Not Active |

system: Enterococcus faecalis; experiment: Bactericidal activity against Enterococcus faecalis ATCC 29212 assessed as reduction in microbial growth measured after 18 hrs by CLSI based broth microdilution method; assay type: functional; details: not given; in short: as §4

| SMILES | MBC [µg/mL] |
| --- | --- |
| O=C(O)c1cc(Nc2nc(-c3sc(NC(=O)c4ccccc4)nc3C(F)(F)F)cs2)cc(C(F)(F)F)c1 | > 32 |

system: Enterococcus faecalis; experiment: Antibacterial activity against Enterococcus faecalis ATCC 29212 assessed as reduction in microbial growth measured after 18 hrs by CLSI based broth microdilution method; assay type: functional; details: not given; in short: as §2

| SMILES | MIC [µg/mL] |
| --- | --- |
| O=C(O)c1cc(Nc2nc(-c3sc(NC(=O)c4ccccc4)nc3C(F)(F)F)cs2)cc(C(F)(F)F)c1 | 2 |

system: Staphylococcus epidermidis; experiment: Bactericidal activity against linezolid-resistant Staphylococcus epidermidis SI-1266 assessed as reduction in microbial growth measured after 18 hrs by CLSI based broth microdilution method; assay type: functional; details: not given

| SMILES | MBC [µg/mL] |
| --- | --- |
| O=C(O)c1cc(Nc2nc(-c3sc(NC(=O)c4ccccc4)nc3C(F)(F)F)cs2)cc(C(F)(F)F)c1 | > 64 |

system: Staphylococcus haemolyticus; experiment: Antibacterial activity against oxacillin-resistant Staphylococcus haemolyticus SI-6/2011 assessed as reduction in microbial growth measured after 18 hrs by CLSI based broth microdilution method; assay type: functional; details: not given; in short: as §3

| SMILES | MIC [µg/mL] |
| --- | --- |
| O=C(O)c1cc(Nc2nc(-c3sc(NC(=O)c4ccccc4)nc3C(F)(F)F)cs2)cc(C(F)(F)F)c1 | 32 |

system: Staphylococcus haemolyticus; experiment: Bactericidal activity against oxacillin-resistant Staphylococcus haemolyticus SI-6/2011 assessed as reduction in microbial growth measured after 18 hrs by CLSI based broth microdilution method; assay type: functional; details: not given

| SMILES | MBC [µg/mL] |
| --- | --- |
| O=C(O)c1cc(Nc2nc(-c3sc(NC(=O)c4ccccc4)nc3C(F)(F)F)cs2)cc(C(F)(F)F)c1 | > 64 |

system: Staphylococcus warneri; experiment: Bactericidal activity against oxacillin-resistant Staphylococcus warneri SI-5/2011 assessed as reduction in microbial growth measured after 18 hrs by CLSI based broth microdilution method; assay type: functional; details: not given

| SMILES | MBC [µg/mL] |
| --- | --- |
| O=C(O)c1cc(Nc2nc(-c3sc(NC(=O)c4ccccc4)nc3C(F)(F)F)cs2)cc(C(F)(F)F)c1 | > 64 |

system: Staphylococcus warneri; experiment: Antibacterial activity against oxacillin-resistant Staphylococcus warneri SI-5/2011 assessed as reduction in microbial growth measured after 18 hrs by CLSI based broth microdilution method; assay type: functional; details: not given; in short: as §3

| SMILES | MIC [µg/mL] |
| --- | --- |
| O=C(O)c1cc(Nc2nc(-c3sc(NC(=O)c4ccccc4)nc3C(F)(F)F)cs2)cc(C(F)(F)F)c1 | > 64 |

system: Enterococcus faecium; experiment: Bactericidal activity against Vancomycin resistant Enterococcus faecium SI-3856B assessed as reduction in microbial growth measured after 18 hrs by CLSI based broth microdilution method; assay type: functional; details: not given

| SMILES | MBC [µg/mL] |
| --- | --- |
| O=C(O)c1cc(Nc2nc(-c3sc(NC(=O)c4ccccc4)nc3C(F)(F)F)cs2)cc(C(F)(F)F)c1 | > 64 |

system: Staphylococcus aureus; experiment: Antibacterial activity against Staphylococcus aureus ATCC 25923 assessed as reduction in microbial growth measured after 18 hrs by CLSI based broth microdilution method; assay type: functional; details: not given; in short: as §2

| SMILES | MIC [µg/mL] |
| --- | --- |
| O=C(O)c1cc(Nc2nc(-c3sc(NC(=O)c4ccccc4)nc3C(F)(F)F)cs2)cc(C(F)(F)F)c1 | > 32 |

system: Bacillus subtilis; experiment: Bactericidal activity against Bacillus subtilis ATCC 6633 assessed as reduction in microbial growth measured after 18 hrs by CLSI based broth microdilution method; assay type: functional; details: not given; in short: as §4

| SMILES | MBC [µg/mL] |
| --- | --- |
| O=C(O)c1cc(Nc2nc(-c3sc(NC(=O)c4ccccc4)nc3C(F)(F)F)cs2)cc(C(F)(F)F)c1 | 32 |

system: Enterococcus faecium; experiment: Antibacterial activity against Vancomycin/teicoplanin resistant Enterococcus faecium SI-759 assessed as reduction in microbial growth measured after 18 hrs by CLSI based broth microdilution method; assay type: functional; details: not given; in short: as §3

| SMILES | MIC [µg/mL] |
| --- | --- |
| O=C(O)c1cc(Nc2nc(-c3sc(NC(=O)c4ccccc4)nc3C(F)(F)F)cs2)cc(C(F)(F)F)c1 | 64 |

system: Enterococcus faecium; experiment: Antibacterial activity against Vancomycin resistant Enterococcus faecium SI-3856B assessed as reduction in microbial growth measured after 18 hrs by CLSI based broth microdilution method; assay type: functional; details: not given; in short: as §3

| SMILES | MIC [µg/mL] |
| --- | --- |
| O=C(O)c1cc(Nc2nc(-c3sc(NC(=O)c4ccccc4)nc3C(F)(F)F)cs2)cc(C(F)(F)F)c1 | > 64 |

system: Enterococcus faecium; experiment: Bactericidal activity against Vancomycin/teicoplanin resistant Enterococcus faecium SI-759 assessed as reduction in microbial growth measured after 18 hrs by CLSI based broth microdilution method; assay type: functional; details: not given

| SMILES | MBC [µg/mL] |
| --- | --- |
| O=C(O)c1cc(Nc2nc(-c3sc(NC(=O)c4ccccc4)nc3C(F)(F)F)cs2)cc(C(F)(F)F)c1 | > 64 |

system: Bacillus subtilis; experiment: Antibacterial activity against Bacillus subtilis ATCC 6633 assessed as reduction in microbial growth measured after 18 hrs by CLSI based broth microdilution method; assay type: functional; details: not given; in short: as §2

| SMILES | MIC [µg/mL] |
| --- | --- |
| O=C(O)c1cc(Nc2nc(-c3sc(NC(=O)c4ccccc4)nc3C(F)(F)F)cs2)cc(C(F)(F)F)c1 | 4 |

system: Zika virus; details: vero e6

| SMILES | IC50 |
| --- | --- |
| O=C(O)c1cc(Nc2nc(-c3sc(NC(=O)c4ccccc4)nc3C(F)(F)F)cs2)cc(C(F)(F)F)c1 | Not Active |

system: Enterococcus faecium; experiment: Bactericidal activity against Vancomycin resistant Enterococcus faecium SI-1831 assessed as reduction in microbial growth measured after 18 hrs by CLSI based broth microdilution method; assay type: functional; details: not given

| SMILES | MBC [µg/mL] |
| --- | --- |
| O=C(O)c1cc(Nc2nc(-c3sc(NC(=O)c4ccccc4)nc3C(F)(F)F)cs2)cc(C(F)(F)F)c1 | > 64 |

system: Pseudomonas aeruginosa; experiment: Synergistic antibacterial activity against Pseudomonas aeruginosa ATCC 27853 incubated for 18 to 24 hrs in presence of colistin by broth microdilution method; assay type: functional; details: time 18-24 hrs

| SMILES | MAC [µg/mL] |
| --- | --- |
| O=C(O)c1cc(Nc2nc(-c3sc(NC(=O)c4ccccc4)nc3C(F)(F)F)cs2)cc(C(F)(F)F)c1 | >64 |

— ChEMBL document CHEMBL5532695, “4-Trifluoromethyl bithiazoles as broad-spectrum antimicrobial agents for virus-related bacterial infections or co-infections” (RSC Med Chem, 2024)
